Compounds with a hit are over-represented: about 3.8% of the library has one in this group of screens.
Lipid droplet: modulators of hepatic lipid droplet formation; AML12 mouse hepatocytes, oleate lipid droplets, BODIPY imaging; inhibition, % at 6.5 µM; actives 0.4% (n = 240,000);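 active means lipid droplet intensity inhibited by at least 50%, with more than 500 cells counted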
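Technique: fluorescence imaging, 20x objective, two fields per well / Assay system: AML12 hepatocytes (mouse) / Measure: % inhibition of lipid droplet signal / Doses: 6.5 µM single-point dosing / Incubation: overnight exposure / Reagent: 100 µM oleic acid challenge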
MrgX1 PAM: allosterically activates human MrgX1 receptor signaling. MrgX1-HEK293, Fluo-4 calcium flux, FDSS; active compounds read high. AID 588675. actives 0.63% (n = 310,000). B-score at 10 µM. Q96LB2;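 active means plate-corrected calcium response at least 3 library SD above typical, normal starting fluorescence, not activating the receptor alone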;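 further: compound read alongside a low EC10 to EC30 dose of BAM8-22 agonist; peak minus trough fluorescence over baseline measured at the second addition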
Target sequence (Q96LB2 whole entry, looked up): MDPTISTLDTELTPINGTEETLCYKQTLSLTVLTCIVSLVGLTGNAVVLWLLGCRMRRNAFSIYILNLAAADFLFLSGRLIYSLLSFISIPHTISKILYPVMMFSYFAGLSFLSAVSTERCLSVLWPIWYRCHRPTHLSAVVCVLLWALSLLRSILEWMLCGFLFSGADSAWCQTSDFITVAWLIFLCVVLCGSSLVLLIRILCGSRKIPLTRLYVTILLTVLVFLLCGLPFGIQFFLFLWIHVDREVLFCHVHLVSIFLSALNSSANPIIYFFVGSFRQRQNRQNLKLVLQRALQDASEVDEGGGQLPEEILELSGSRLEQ
MrgX1 antagonist: blocks BAM8-22 activation of human MrgX1 receptor | Q96LB2 | MRGX1-HEK293 calcium flux, Fluo-4, BAM8-22 antagonism; active compounds read low | B-score at 10 µM | actives 1.3% (n = 310,000);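 active means calcium-response B-score plate-corrected more than 3 library SD below zero, starting fluorescence within 5 deviations, no agonist response on first addition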;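 further: peak minus trough fluorescence over baseline after final BAM8-22 challenge near maximal dose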
MrgX1 agonist: human MrgX1 receptor agonism, primary screen | AID 588627 | Q96LB2 | B-score at 10 µM | actives 0.44% (n = 310,000) | MrgX1-HEK293 cells, Fluo-4 calcium fluorescence, agonist mode; active compounds read high;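 active means calcium response B-score plate-corrected fluorescence ratio at least 3 library SD, with starting fluorescence B-score inside 5 SD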
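Assay system: MrgX1-expressing HEK293 cells / Amount: fifteen thousand cells per well / Doses: test compound in the initial addition of three / Timing: cells plated overnight, dye loaded 0.5 h 37 °C, 0.5 h room temperature / Technique: kinetic calcium dye fluorescence, Fluo-4 NW / Control set: positive and negative controls per plate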
RGS4 act: RGS4 potentiation or activation | AID 463111 | HEK293 M3R/inducible RGS4, carbachol calcium flux Fluo4; active compounds read low | B-score at 10 µM | actives 0.92% (n = 310,000);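 active means B-score of the integrated calcium signal more than 4 SD below the library mean, with starting fluorescence not abnormally high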;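 further: negative B-score means reduced calcium response which marks RGS4 activation or potentiation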
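test system = M3R-expressing HEK293 line, RGS4 induced by doxycycline | probe or stimulus = carbachol at ECmax as muscarinic agonist stimulus | timing = dye loading 30 min 37 °C, buffer rest 30 min RT | signal = calcium dye Fluo4 fluorescence | evaluation = B score from integrated fluorescence ratio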
RGS4 inh: inhibitors of human RGS4. P49798. HEK293 M3R/RGS4 inducible, Fluo-4 calcium flux; active compounds read high; triggered by carbachol at its EC20. B-score at 10 µM. actives 0.45% (n = 310,000). AID 463165;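 active means B-score, a plate-corrected calcium signal, over three deviations above library mean, with baseline fluorescence within five deviations of library mean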;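 further: RGS4 expression induced by doxycycline in cells with stable M3 receptor; B-score is computed from the integrated fluorescence ratio over baseline after carbachol; higher B-score means a larger calcium signal and so more RGS4 inhibition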
Target sequence (P49798 whole entry, looked up): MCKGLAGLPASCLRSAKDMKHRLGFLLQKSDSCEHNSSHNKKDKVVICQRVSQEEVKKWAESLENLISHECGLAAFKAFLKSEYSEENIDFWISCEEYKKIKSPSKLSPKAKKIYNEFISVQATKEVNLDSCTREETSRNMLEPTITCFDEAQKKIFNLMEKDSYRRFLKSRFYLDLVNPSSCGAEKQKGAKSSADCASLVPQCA
MrgX1 ant reconf: confirmation of human MrgX1 receptor antagonists; actives 19% (n = 2,300); remaining BAM8-22 calcium response % of control (active compounds read low), % at 10 µM; shares compounds with MrgX1 antagonist; MrgX1-HEK293, BAM8-22 calcium flux, Fluo-4; active compounds read low;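 active means remaining agonist calcium response no higher than 100% minus 3 SD of agonist-only control wells, with starting fluorescence near control levels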;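 further: agonist BAM8-22 given at a near maximal EC90 to ECmax level; peak minus minimum fluorescence divided by baseline after agonist addition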
HEK293 Ca flux: counter-screen for MrgX1 antagonists: effect in parental HEK293 cells; Fluo-4 calcium fluorescence, FDSS; fluorescence ratio F(max-min)/F0 at 10 µM; shares compounds with MrgX1 antagonist; actives 2% (n = 4,000);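 active means duplicate-averaged calcium fluorescence ratio at least three times the standard deviation of buffer wells, a nonspecific response in parental cells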
HEK293 Ca counter: MrgX1 allosteric activator counter-screen hit in parental HEK293 cells; shares compounds with MrgX1 antagonist; fluorescence ratio F(max-min)/F0 at 10 µM; actives 0.4% (n = 4,000); parental HEK293 calcium flux, Fluo-4 fluorescence ratio; active compounds read high;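 active means calcium fluorescence ratio, averaged over duplicates, at least 3 SD of the buffer-well ratio, meaning a nonspecific response in receptor-free cells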;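 further: untransfected parental HEK293 lacking MrgX1 used as counterscreen for MrgX1 allosteric activators; fluorescence change taken during the second addition on a kinetic imager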
HEK293 Ca cntr2: MrgX1 activator counter-screen hit in parental HEK293 cells. shares compounds with MrgX1 antagonist. actives 8.7% (n = 4,000). AID 624115. Fluo-4 calcium fluorescence (FDSS); active compounds read high. fluorescence ratio F(max-min)/F0 at 10 µM;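 active means calcium fluorescence ratio at least three times the spread of buffer wells, meaning a non-specific response in parental cells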
An asterisk follows results filed as active; i = inactive; / = not tested or not shown.

SMILES	Lipid droplet	MrgX1 PAM	MrgX1 antagonist	MrgX1 agonist	RGS4 act	RGS4 inh	MrgX1 ant reconf	HEK293 Ca flux	HEK293 Ca counter	HEK293 Ca cntr2
Cc1cccc(C)c1NC(=O)C1NC(=O)CC1c1ccccc1 (stereo not drawn)	/	i	-9.5*	i	i	i	i	i	i	i
Cc1sc2ncnc(N3CCC(C(=O)NNC(=O)COc4ccc(Br)cc4)CC3)c2c1C	/	i	i	i	i	i	/	/	/	/
COc1ccc(N(C(=O)c2snc(C(N)=O)c2N)C(C(=O)NC2CCCCC2)c2ccc(C)o2)cc1 (stereo not drawn)	7	i	i	i	i	i	/	/	/	/
CCCOC(=O)C1=C(C)NC2=C(C(=O)C(C(=O)OC)C(C)C2)C1c1ccc(N(CC)CC)cc1 (stereo not drawn)	-19	i	-7.8*	i	i	i	i	i	i	i
Cc1cc(S(=O)(=O)Nc2ccc(C(=O)NCc3ccncc3)cc2)ccc1F	/	i	i	i	i	i	/	/	/	/
CCOC(=O)C(C)Sc1nc(=O)n2ccccc2n1 (stereo not drawn)	-6	i	-5.1*	i	i	i	i	i	i	i
CC1(C)Cc2ccccc2-c2nc(NCCCO)[nH]c(=O)c21	2	i	i	i	i	i	/	/	/	/
O=S(=O)(NC1c2cccc3cccc(c23)C1N1CCNCC1)c1ccc(Cl)cc1 (stereo not drawn)	-19	i	-5.8*	i	i	i	84%*	i	i	i
Cc1ccccc1OCc1nc2ccccc2c(=O)n1/N=C/c1c[nH]c2ccccc12	0	i	i	i	i	i	/	/	/	/
COc1ccc(-c2csc(NC(=O)COC(=O)C3=COCCO3)n2)cc1	15	i	i	i	i	i	/	/	/	/
CCOc1cc(/C=C2\C(=O)ON=C2C)ccc1OCc1ccccc1	-2	i	i	i	i	i	/	/	/	/
CC1CN(C(=O)C2CC2)C(C)CN1C(=O)C1CC1 (stereo not drawn)	0	i	i	i	i	i	/	/	/	/
COC(=O)C1CCN(S(C)(=O)=O)CC1	-7	i	-4.6*	i	i	i	i	i	i	i
CCOc1ccc(NC(=O)CS(=O)(=O)c2cn(C)c3ccccc23)cc1	-4	i	-8*	i	i	i	i	i	i	i
Cc1ccc(S(=O)(=O)N2CCCC2CNC(=O)C(=O)NCc2ccccn2)cc1 (stereo not drawn)	/	i	-7.1*	i	i	i	i	i	i	i
CC(=O)NS(=O)(=O)c1ccc(NC(=S)NC(=O)Cc2ccccc2)cc1	2	i	-6.1*	i	i	i	i	i	i	i
COc1ccc(OCc2cccc(C(=O)Nc3ccc(CN4CCCCC4)cc3)c2)cc1	-2	i	i	i	i	i	/	/	/	/
CCn1cc(C(=O)NNC(=O)c2ccc(Cl)cc2)c(=O)c2ccc(C)nc21	19	i	i	i	i	i	/	/	/	/
CCOC(=O)N1CCN(c2c(Nc3ccc4c(c3)OCCO4)c(=O)c2=O)CC1	/	i	-6.8*	i	i	i	i	i	i	i
CCn1nnc2cc(C(=O)Nc3cc(OC)cc(OC)c3)ccc21	/	i	-8.7*	i	i	i	i	i	i	i
CC(C)CC(=O)Nc1ccccc1N1CCOCC1	/	i	-4.6*	i	i	i	i	i	48*	i
O=C(Nc1ccc(Cl)cc1)c1cc2c(cc1O)[nH]c1ccccc12	0	i	-4.9*	i	i	i	54%*	i	i	i
O=[N+]([O-])c1ccc(OCC(O)CN(C2CCCCC2)C2CCCCC2)cc1 (stereo not drawn)	2	i	i	i	i	i	/	/	/	/
CCN1CCN(C(C(=O)NC2CCCCC2)c2ccc(Cl)cc2)CC1 (stereo not drawn)	-4	i	i	i	i	i	/	/	/	/
Cc1ccc(N=Cc2sc(O)c3ccccc23)c(C)c1	17	i	i	i	i	i	/	/	/	/
SMILES	Lipid droplet	MrgX1 PAM	MrgX1 antagonist	MrgX1 agonist	RGS4 act	RGS4 inh	MrgX1 ant reconf	HEK293 Ca flux	HEK293 Ca counter	HEK293 Ca cntr2
Cc1c(C(=O)OCCOc2ccccc2)[nH]c2c1C(=O)CCC2	-1	i	-5.2*	i	i	i	67%*	i	i	i
Cc1ccc2nc3c(c(C(=O)OCC(=O)NC4CCS(=O)(=O)C4)c2c1)CCCC3 (stereo not drawn)	17	i	i	i	i	i	/	/	/	/
COc1ccccc1N1CCN(C(=O)c2coc(=O)c(Br)c2)CC1	14	i	i	i	i	i	/	/	/	/
CC(C)NC(=O)/C(C#N)=C/c1ccc2c(c1)OCCO2	14	i	i	i	i	i	/	/	/	/
COc1ccccc1NC(=O)c1ccc(-n2cncn2)nc1	11	i	-5.2*	i	i	i	78%*	i	i	i
CCS(=O)(=O)CCSc1nc2ccccc2s1	/	i	i	i	i	i	/	/	/	/
CS(=O)(=O)N(Cc1ccc(Cl)cc1)c1ccc(C(=O)NCCC2=CCCCC2)cc1	28	i	-5.4*	i	i	i	i	i	i	i
O=c1[nH][nH]c(C(F)(F)F)c1C=NCc1cccs1	-22	i	i	i	i	i	/	/	/	/
Cc1sc(NC(=O)c2ccccc2)c(C(c2ccccn2)N2CCN(CCO)CC2)c1C (stereo not drawn)	-2	i	-4.5*	i	i	i	i	i	i	i
COc1cc(CNn2cn[nH]c2=S)ccc1OCC(=O)NC(C)(C)C	/	i	-4.6*	i	i	i	i	i	i	i
CC(C)C(NC(=O)OCc1ccccc1)C(=O)NC1CCCCC1 (stereo not drawn)	-13	i	i	i	i	i	/	/	/	/
Cc1cc(C)n(C(=O)CNC(=O)c2ccc(Cl)cc2Cl)n1	4	i	i	i	i	i	/	/	/	/
